The text below walks through data of ChEMBL document CHEMBL3856227, “Identification of the first small-molecule inhibitor of the REV7 DNA repair protein interaction” (Bioorg Med Chem, 2016).

Activity calls are given as the source filed them. The rule behind the calls is not given here.

The species named for test [1] is Homo sapiens. The experiment in a line: Inhibition of C-terminal TAMRA-labeled REV3L (1875 to 1895 residues) binding to 5'-MBP-His8/3'-FLAG-tagged REV7 R124A mutant (unknown origin) expressed in Escherichia coli BL21(DE3) at 3 to 300 uM after 4 hrs by fluorescence polarization assay. Put shortly: (§1)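 Compounds serially diluted from 10 mM DMSO stock. 4 h incubation, triplicate. Read at ex 555/em 632 nm, reported in mP. Controls: DMSO, and unlabeled REV3L peptides. Compound autofluorescence checked.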

Test [2] is filed under the species Homo sapiens. The experiment in a line: Binding affinity to biotin-Avi-tagged REV3L (1846 to 1898 residues)/His-tagged REV7 R124A mutant complex (unknown origin) expressed in Escherichia coli BL21(DE3) at 5 uM incubated for 20 hrs by pulldown assay. The method in brief:
(§2)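 Complex at 1 µM (biotin-AviTag-REV3L(1846–1898) co-expressed with His-REV7(R124A), Ni-purified) with 0.5% DMSO, compound (50 µM) or REV3L(1875–1895) peptide (5 µM) in 50 mM HEPES pH 7.4, 150 mM NaCl, 0.1% Tween 20. Shaken at 1500 rpm, 4 °C, 20 h. Streptavidin agarose then added for 4 h. Beads washed, heat-eluted, run on SDS gel, stained. Duplicates.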

Test [3] has as its system HeLa. The experiment in a line: Cytotoxicity in human HeLa cells assessed as decrease in cell viability at 75 uM after 3 days by alamar blue assay. The format is functional, cell-based. The method in brief:
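HeLa cells at 1000/well, attached overnight, then given compound or DMSO in fresh medium, triplicate, for 3 days. alamarBlue added for 3 h, fluorescence read at ex 510/em 590 nm. Viability normalized to DMSO-treated cells.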

The test system of test [4] is HeLa. Briefly: Potentiation of cisplatin-induced anticlonogenic activity in human HeLa cells at 75 uM after 24 hrs by crystal violet staining based assay. The format is functional, cell-based. Put shortly:
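HeLa cells at 450/well in 6-well plates, attached overnight. Cisplatin added at indicated concentrations; 24 h later, compound at 75 µM final or DMSO added for another 24 h. Medium then replaced and culture continued 6 days. Fixed in 3.7% formaldehyde, stained with 0.5% crystal violet, colonies over ~40 cells counted. Triplicate. Survival normalized to cisplatin-vehicle (0.9% NaCl) wells.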

For test [5], the system named is Mitotic spindle assembly checkpoint protein MAD2B (Homo sapiens), Q9UI95 [R124A]. Briefly: Binding affinity to 5'-MBP-His8/3'-FLAG-tagged REV7 R124A mutant (unknown origin) expressed in Escherichia coli BL21(DE3) at 200 uM by 1H waterLOGSY NMR method.
Another test has as its system COS-7. The experiment in a line: Inhibition of REV7/REV3L protein interaction in African green monkey COS7 cells expressing ICL assessed as inhibition of ICL repair activity at 75 uM after 13 hrs by luciferase reporter gene assay. Conditions: Chlorocebus aethiops. In kind it is cell-based. Put shortly:
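COS7 cells at 80,000/well. Medium replaced after 5 h, then transfected with pGL-ICL (10 ng) or pGL4.50 (2.5 ng) plus pRL-TK, FuGENE 6. Cells trypsinized 5 h later and replated in quadruplicate with compound or DMSO. Dual firefly/Renilla luciferase read after 13 h. ICL plasmid signal normalized to non-ICL plasmid. Two-tailed unpaired t-test.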
A general note: A reporter such as luciferase makes a cellular process visible.

Test [6] is described as follows: Inhibition of C-terminal TAMRA-labeled REV3L (1875 to 1895 residues) binding to 5'-MBP-His8/3'-FLAG-tagged REV7 R124A mutant (unknown origin) expressed in Escherichia coli BL21(DE3) after 4 hrs by fluorescence polarization assay. The arrangement: species or system Homo sapiens. The method in brief: as §1
Background: In fluorescence polarisation assays a small probe gives low polarisation when free and higher when bound to something large.

The species entered for test [7] is Homo sapiens. Briefly: Inhibition of C-terminal biotin-tagged REV3L (1875 to 1895 residues) binding to REV3L (1846 to 1898 residues)/His-tagged REV7 R124A mutant complex (unknown origin) expressed in Escherichia coli BL21(DE3) […] by alphascreen assay.
Test [8] is filed under the species Homo sapiens. Briefly: Binding affinity to biotin-Avi-tagged REV3L (1846 to 1898 residues)/His-tagged REV7 R124A mutant complex (unknown origin) expressed in Escherichia coli BL21(DE3) at 50 uM incubated for 20 hrs by pulldown assay. The method in brief:
as §2

The species named for test [9] is Homo sapiens. The experiment in a line: Destabilization of biotin-Avi-tagged REV3L (1846 to 1898 residues)/His-tagged REV7 R124A mutant complex (unknown origin) expressed in Escherichia coli BL21(DE3) incubated for 4 hrs by SYPRO orange dye based RT-PCR analysis. Put shortly: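 His-REV7(R124A)/REV3L complex at 5 µM in 25 mM HEPES, 100 mM NaCl, pH 7.3 with SYPRO orange 1:2000. Compound at 500 µM final (10 mM DMSO stock) or DMSO, duplicate, 4 h at room temperature. Ramp 25 to 95 °C at 1 °C/min, ex 492/em 610 nm. Tm taken as inflection point of Boltzmann sigmoid fit.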

Chain of Mitotic spindle assembly checkpoint protein MAD2B (Homo sapiens), Q9UI95 [R124A] (Q9UI95 whole entry R124A): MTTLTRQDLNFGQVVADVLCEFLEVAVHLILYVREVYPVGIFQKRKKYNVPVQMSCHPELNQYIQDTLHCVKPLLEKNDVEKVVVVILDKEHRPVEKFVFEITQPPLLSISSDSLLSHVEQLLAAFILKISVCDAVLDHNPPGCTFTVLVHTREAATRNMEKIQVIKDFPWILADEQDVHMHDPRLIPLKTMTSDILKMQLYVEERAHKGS

As to `CC(=O)N1CCC(Cn2cnc3scc(-c4ccc(C(=O)N5CCOCC5)o4)c3c2=O)CC1`, the inhibition entry in the test filed under Homo sapiens [1] was “Active”.
On to `CC[C@H](C)[C@H](NC(=O)[C@H](CCC(=O)O)NC(=O)[C@H](CCC(=O)O)NC(=O)[C@H](CCCNC(=N)N)NC(=O)[C@H](CO)NC(=O)[C@@H]1CCCN1C(=O)[C@@H]1CCCN1C(=O)[C@H](CO)NC(=O)[C@H](CCSC)NC(=O)[C@H](CC(C)C)NC(=O)[C@@H]1CCCN1C(=O)[C@H](CCCCN)NC(=O)[C@H](CC(C)C)NC(=O)[C@@H](NC(=O)[C@H](CC(N)=O)NC(=O)[C@H](C)N)[C@@H](C)CC)C(=O)N[C@@H](CCSC)C(=O)N[C@@H](C)C(=O)N[C@H](C(=O)N[C@@H](CC(C)C)C(=O)N[C@@H](CC(C)C)C(=O)O)[C@@H](C)O`, for which the result in the test listed under Homo sapiens [2] was Active.
For the compound `CC(=O)N1CCC(Cn2cnc3scc(-c4ccc(C)o4)c3c2=O)CC1`, the result (in the test on HeLa [3]; in the test on HeLa [4]; in [5]) was Active. In the test on COS-7, the inhibition result is “Active”. In [6], this compound returned an IC50 of 78 µM.
As for `CC(=O)N1CCC(Cn2cnc3scc(-c4ccco4)c3c2=O)CC1`, the inhibition result in the test filed under Homo sapiens [7] is “Active”. In addition, the outcome in the test listed under Homo sapiens [8] and in the test filed under Homo sapiens [9] was Active.

Usually IC50 stands for the concentration needed to halve the response being measured.
